This is an account of results in ChEMBL document CHEMBL5584326, “Second-generation piperazine derivatives as promising radiation countermeasures” (RSC Med Chem, 2024).

For one data set, the system named is Jurkat. Put plainly: Cytotoxicity against human Jurkat cells assessed as reduction in cell viability at 100 uM measured after 48 hrs by WST-1 assay. The data set is classed as toxicity, cell-based. The procedure, abridged:
(§1)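 Cells kept at 37 °C in humidified 5% CO2, adherent lines under 10 passages, suspension lines under 20, exponential phase. Seeded at 1–50 × 10^3 cells per well, settled overnight, then a single 48 h exposure at 100 μM final. WST-1 read at 440 nm. Proliferation given as % of 0.1% DMSO mock control, mean of three independent experiments.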
(In general: Formazan colour is commonly taken as a measure of viable cells.)

The test system of a further data set is MOLT-4. Description: Cytotoxicity against human MOLT-4 cells assessed as reduction in cell viability at 100 uM measured after 48 hrs by WST-1 assay. The data set is classed as toxicity, cell-based. Conditions: molt-4, 48 h. The procedure, abridged: as §1
The next data set concerns A549. Description: Cytotoxicity against human A549 cells assessed as reduction in cell viability at 100 uM measured after 48 hrs by WST-1 assay. It is filed as toxicity, cell-based. Conditions: a549, 48 h. The procedure, abridged:
as §1

A further data set deals with HT-29. Put plainly: Cytotoxicity against human HT-29 cells assessed as reduction in cell viability at 100 uM measured after 48 hrs by WST-1 assay. It is filed as toxicity, cell-based. Conditions: ht-29, 48 h. The procedure, abridged:
as §1

The next data set has as its system PANC-1. Description: Cytotoxicity against human PANC-1 cells assessed as reduction in cell viability at 100 uM measured after 48 hrs by WST-1 assay. The data set is classed as toxicity, cell-based. Conditions: panc-1, 48 h. The procedure, abridged: as §1
Another data set deals with MCF7. Put plainly: Cytotoxicity against human MCF7 cells assessed as reduction in cell viability at 100 uM measured after 48 hrs by WST-1 assay. It is filed as toxicity, cell-based. Conditions: mcf7, 48 h. The procedure, abridged:
as §1

In the next data set the test system is SAOS-2. Description: Cytotoxicity against human SAOS-2 cells assessed as reduction in cell viability at 100 uM measured after 48 hrs by WST-1 assay. The following applies: saos-2, 48 h. The data set is classed as toxicity, cell-based. The procedure, abridged:
as §1

The test system of a further data set is MRC5. Put plainly: Cytotoxicity against human MRC5 cells assessed as reduction in cell viability at 100 uM measured after 48 hrs by WST-1 assay. Conditions: mrc5, 48 h. The data set is classed as toxicity, cell-based. The procedure, abridged: as §1
The nature of data set [1]: Cytotoxicity against human PBMC assessed as optimal non-toxic concentration required to show >=90 to 100% cell viability measured after 48 hrs by MTS assay. It is filed as toxicity, cell-based. The following applies: read-out: Activity. The procedure, abridged:
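PBMCs from a healthy donor were isolated on Histopaque-1077 and cultured in RPMI 1640 with 20% inactivated FBS. About 5×10^4 cells per well were exposed 48 h at 37 °C, 5% CO2 to 10–1000 μM. MTS was added 4 h before reading at 490 nm, blank subtracted, untreated control set to 100%. Concentration taken as viability ≥90% and not below control (P 0.05), mean of ≥3 measurements.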

The test system of another data set is Blood. Description: Radioprotective activity against 3 Gy gamma radiation-induced DNA damage in human whole blood assessed as reduction in number of dicentric chromosomes per cell by measuring radioprotection factor at 1000 uM preincubated for 1 hr followed by 3 Gy gamma irradiation and measured after 48 hrs by giemsa staining based microscopic analysis relative to control. The data set is classed as functional. The following applies: time 49 hrs. The procedure, abridged: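 Heparinized whole blood from healthy male donors, 60 min compound pre-exposure, then single 3 Gy 60Co gamma dose at 0.6 Gy/min. After 30 min at 37 °C, cultured in RPMI 1640 with 20% FBS and 2% PHA. Colcemid 0.25 μg/ml added at 48 h, harvest at 50 h, KCl hypotonic, methanol:acetic acid fixation, 5% Giemsa. Automated metaphase scoring. RF = […].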

The nature of data set [2]: Cytotoxicity against human PBMC assessed as reduction in cell viability at 20 uM measured after 48 hrs by MTS assay. It is filed as toxicity, cell-based. The procedure, abridged: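 PBMCs isolated from whole blood of a healthy donor by Histopaque-1077 density centrifugation, cultured in RPMI 1640 GlutaMAX with 20% inactivated FBS and penicillin/streptomycin. About 5×10^4 cells/well exposed to 10–1000 μM for 48 h at 37 °C, 5% CO2. MTS added 4 h before reading absorbance at 490 nm, cell-free medium blank subtracted. Untreated control set as 100%; mean of ≥3 independent measurements.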

On to `COc1cc([N+](=O)[O-])ccc1OCC(O)CN1CCN(CCO)CC1` (stereo not drawn), for which the Activity entry in the data set on Jurkat, in the data set on MOLT-4, with A549, with HT-29, in the data set with PANC-1 and in the data set on MCF7 was “Non-Toxic” each time. In addition, the Activity result in the data set with SAOS-2 and in the data set with MRC5 was “Non-Toxic” each time. Also, the MNTC at 48 h in data set [1] came out at 500 µM.
`OCCN1CCN(CC(O)COc2ccc(Oc3ccc(F)cc3)cc2)CC1` (stereo not drawn): the Activity result with Jurkat, with MOLT-4, in the data set with A549, with HT-29, in the data set on PANC-1 and in the data set on MCF7 was “Toxic” in each case. For the same compound, the Activity result with SAOS-2 and in the data set on MRC5 was “Toxic” each time.
Turning to `COc1ccc(OCC(O)CN2CCN(CCO)CC2)c([N+](=O)[O-])c1` (stereo not drawn), the Activity entry in the data set with Jurkat, with MOLT-4, in the data set on A549, in the data set on HT-29, in the data set with PANC-1 and in the data set on MCF7 was “Non-Toxic” throughout. Also, the Activity result in the data set with SAOS-2 and in the data set on MRC5 was “Non-Toxic” in each case. Further, the MNTC at 48 h in data set [1] amounted to 500 µM.
Consider `O=[N+]([O-])c1cc(OCC(O)CN2CCN(CCO)CC2)ccc1Cl` (stereo not drawn), for which the Activity entry with Jurkat, with MOLT-4, with A549, in the data set with HT-29, with PANC-1 and in the data set on MCF7 was “Non-Toxic” each time. Further, the Activity result in the data set on SAOS-2 and with MRC5 was “Non-Toxic” each time. The MNTC at 48 h in data set [1] stood at 200 µM.
On to `OCCN1CCN(CC(O)COc2cccc(Cl)c2)CC1` (stereo not drawn), for which the Activity result in the data set with Jurkat, in the data set with MOLT-4, in the data set on A549, with HT-29, in the data set with PANC-1 and in the data set on MCF7 was “Non-Toxic” throughout. Also, the Activity result in the data set on SAOS-2 and in the data set with MRC5 was “Non-Toxic” each time. Also, in data set [1], the MNTC at 48 h amounted to 500 µM.
Consider `OCCN1CCN(CC(O)COc2ccc(F)cc2)CC1` (stereo not drawn), for which the Activity result with Jurkat, in the data set with MOLT-4, in the data set on A549, in the data set on HT-29, in the data set on PANC-1 and in the data set on MCF7 was “Non-Toxic” each time. The Activity result in the data set on SAOS-2 and in the data set on MRC5 was “Non-Toxic” throughout. Moreover, the MNTC at 48 h in data set [1] is 1000 µM. For the same compound, the PI with Blood came to 1.53.
As for `O=[N+]([O-])c1ccc(OCC(O)CN2CCN(CCO)CC2)c(F)c1` (stereo not drawn), the Activity result with Jurkat, in the data set with MOLT-4, in the data set on A549, in the data set with HT-29, in the data set on PANC-1 and in the data set with MCF7 was “Non-Toxic” each time. In addition, the Activity result in the data set on SAOS-2 and in the data set with MRC5 was “Non-Toxic” throughout. Moreover, the MNTC at 48 h in data set [1] was 500 µM.
Regarding `OCCN1CCN(CC(O)COc2cc(Cl)c(Cl)cc2Cl)CC1` (stereo not drawn), the Activity result in the data set with Jurkat, with MOLT-4, in the data set with A549, with HT-29, in the data set on PANC-1 and with MCF7 was “Toxic” throughout. In addition, the Activity result in the data set on SAOS-2 and in the data set on MRC5 was “Toxic” throughout.
As to `NCCCNCCSP(=O)(O)O` [AMIFOSTINE], the Activity entry in data set [2] is on record as “Toxic”. For the same compound, the MNTC at 48 h in [1] came to 10 µM.
